This note sets out measurements from ChEMBL document CHEMBL2069205 (Bioorg Med Chem Lett, 2012).

Data set [1] addresses T1, Adenosine receptor A3 (Homo sapiens) (UniProt P0DMS8).
T1 sequence (whole entry): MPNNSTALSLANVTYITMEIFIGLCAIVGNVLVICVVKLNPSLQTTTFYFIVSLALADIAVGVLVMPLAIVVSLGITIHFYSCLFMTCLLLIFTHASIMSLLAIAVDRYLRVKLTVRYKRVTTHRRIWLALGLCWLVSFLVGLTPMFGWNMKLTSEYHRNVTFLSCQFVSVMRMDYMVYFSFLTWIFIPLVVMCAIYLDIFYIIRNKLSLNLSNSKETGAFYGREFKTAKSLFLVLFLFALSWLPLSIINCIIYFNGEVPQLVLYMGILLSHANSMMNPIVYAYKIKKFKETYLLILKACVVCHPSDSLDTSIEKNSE
Nature of the data set: Inhibition of human adenosine A3 receptor at 10 uM. The method, boiled down:
(§1)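 The Lead Profiling binding panel (68 GPCRs, ion channels and transporters) was run at a single point, reading percent inhibition.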

Data set [2] has as its system Liver microsomes. In words: Drug metabolism in human liver microsomes assessed as methoxy-O-demethylation by mass spectrophotometry. The class given is ADME, Microsome. In outline:
(§2)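 In vitro biotransformation in liver microsomes was examined, with primary metabolic pathways identified by mass spectrometry.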
(In general: Liver microsomes are vesicles of endoplasmic reticulum, rich in cytochrome P450 enzymes.)

The nature of data set [3]: Intrinsic clearance in human liver microsomes. The class given is ADME, Microsome. The note with it: read-out: CLH. The method, boiled down: (§3)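 Intrinsic clearance was measured in hepatic microsomes, and the data were used to predict hepatic clearance (CL_HEP).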
Data set [4] concerns Liver microsomes. Nature of the data set: Drug metabolism in human liver microsomes assessed as tolyl-oxidation by mass spectrophotometry. The class given is ADME, Microsome. The method, boiled down:
as §2

Data set [5] has as its target Cannabinoid receptor 1 (Homo sapiens) (UniProt P21554). In words: Inhibition of human CB1 receptor at 10 uM. In outline:
as §1

Data set [6] can be described thus: Intrinsic clearance in rat liver microsomes. It is filed as ADME, Microsome. The note with it: read-out: CLH. The method, boiled down: as §3
The subject of data set [7] is Liver microsomes. In words: Drug metabolism in rat liver microsomes assessed as methoxy-O-demethylation by mass spectrophotometry. It is filed as ADME, Microsome. The method, boiled down: as §2
Data set [8] concerns the target T2, Potassium voltage-gated channel subfamily KQT member 4 (Homo sapiens, UniProt P56696).
T2 sequence (P56696 whole entry): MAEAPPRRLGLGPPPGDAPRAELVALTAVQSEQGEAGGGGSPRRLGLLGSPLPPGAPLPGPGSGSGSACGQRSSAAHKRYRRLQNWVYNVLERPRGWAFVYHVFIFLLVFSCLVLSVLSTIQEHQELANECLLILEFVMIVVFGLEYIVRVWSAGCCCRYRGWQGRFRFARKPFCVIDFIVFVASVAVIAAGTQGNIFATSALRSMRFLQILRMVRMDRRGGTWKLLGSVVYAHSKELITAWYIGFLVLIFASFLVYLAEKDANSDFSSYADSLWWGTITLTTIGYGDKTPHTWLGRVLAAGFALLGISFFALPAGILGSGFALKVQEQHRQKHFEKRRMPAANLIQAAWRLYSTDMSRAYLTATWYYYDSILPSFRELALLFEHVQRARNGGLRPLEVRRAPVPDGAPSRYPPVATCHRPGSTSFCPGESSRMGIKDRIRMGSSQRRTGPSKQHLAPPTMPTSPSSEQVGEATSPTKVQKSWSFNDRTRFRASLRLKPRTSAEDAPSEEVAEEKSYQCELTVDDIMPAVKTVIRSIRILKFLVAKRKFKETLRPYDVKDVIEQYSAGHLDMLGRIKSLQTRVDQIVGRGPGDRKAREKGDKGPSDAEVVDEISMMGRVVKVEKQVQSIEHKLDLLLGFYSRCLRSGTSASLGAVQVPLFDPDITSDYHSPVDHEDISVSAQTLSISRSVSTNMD
In words: Activation of KCNQ4 channel expressed in CHO cells assessed as depolarization-induced […] after 3 mins by patch clamp assay relative to control. The class given is cell-based. The method, boiled down: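 KCNQ4-expressing CHO cells were measured on the same perforated population patch-clamp platform. Cells were held at −70 mV and depolarized to +40 mV, with step current measured at +40 mV before and after 3 min of compound. Effect was calculated as percent change from the pre-compound current in the same well. The 8-point, threefold concentration series was run in duplicate.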

Data set [9] relates to Liver microsomes. Nature of the data set: Drug metabolism in rat liver microsomes assessed as tolyl-oxidation by mass spectrophotometry. The class given is ADME, Microsome. The method, boiled down:
as §2

For data set [10], the target named is Potassium voltage-gated channel subfamily KQT member 2 (Homo sapiens, UniProt O43526). In words: Activation of KCNQ2 channel expressed in CHO cells assessed as depolarization-induced […] after 3 mins by patch clamp assay relative to control. The class given is cell-based.
Potassium voltage-gated channel subfamily KQT member 2, sequence (O43526 whole entry): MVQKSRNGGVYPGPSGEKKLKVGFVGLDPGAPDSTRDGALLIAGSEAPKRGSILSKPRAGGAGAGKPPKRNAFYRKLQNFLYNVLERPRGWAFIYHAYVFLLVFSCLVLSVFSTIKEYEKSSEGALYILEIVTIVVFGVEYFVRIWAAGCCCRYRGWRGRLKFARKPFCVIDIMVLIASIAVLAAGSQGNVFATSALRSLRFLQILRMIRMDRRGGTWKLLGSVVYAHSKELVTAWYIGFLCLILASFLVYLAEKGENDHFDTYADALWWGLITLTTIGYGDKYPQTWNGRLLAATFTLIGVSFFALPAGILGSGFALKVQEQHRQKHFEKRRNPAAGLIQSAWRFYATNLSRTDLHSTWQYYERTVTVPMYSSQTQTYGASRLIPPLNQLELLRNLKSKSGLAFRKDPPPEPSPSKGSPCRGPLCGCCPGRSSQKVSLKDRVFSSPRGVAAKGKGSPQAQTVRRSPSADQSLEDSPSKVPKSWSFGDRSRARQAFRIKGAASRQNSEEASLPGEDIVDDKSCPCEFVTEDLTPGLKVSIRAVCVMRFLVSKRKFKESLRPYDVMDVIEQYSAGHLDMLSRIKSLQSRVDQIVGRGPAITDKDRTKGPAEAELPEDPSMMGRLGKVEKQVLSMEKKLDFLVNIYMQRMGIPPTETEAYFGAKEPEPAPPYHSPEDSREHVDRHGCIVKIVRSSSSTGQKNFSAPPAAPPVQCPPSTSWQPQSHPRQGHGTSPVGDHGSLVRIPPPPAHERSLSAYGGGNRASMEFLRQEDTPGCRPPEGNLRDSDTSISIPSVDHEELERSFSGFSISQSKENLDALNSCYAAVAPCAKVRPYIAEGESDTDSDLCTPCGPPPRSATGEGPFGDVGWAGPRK
Data set [11] deals with Sodium-dependent dopamine transporter (Homo sapiens) (UniProt Q01959). Nature of the data set: Inhibition of human DAT at 10 uM. The method, boiled down: as §1
Sodium-dependent dopamine transporter (Homo sapiens), sequence (Q01959 whole entry): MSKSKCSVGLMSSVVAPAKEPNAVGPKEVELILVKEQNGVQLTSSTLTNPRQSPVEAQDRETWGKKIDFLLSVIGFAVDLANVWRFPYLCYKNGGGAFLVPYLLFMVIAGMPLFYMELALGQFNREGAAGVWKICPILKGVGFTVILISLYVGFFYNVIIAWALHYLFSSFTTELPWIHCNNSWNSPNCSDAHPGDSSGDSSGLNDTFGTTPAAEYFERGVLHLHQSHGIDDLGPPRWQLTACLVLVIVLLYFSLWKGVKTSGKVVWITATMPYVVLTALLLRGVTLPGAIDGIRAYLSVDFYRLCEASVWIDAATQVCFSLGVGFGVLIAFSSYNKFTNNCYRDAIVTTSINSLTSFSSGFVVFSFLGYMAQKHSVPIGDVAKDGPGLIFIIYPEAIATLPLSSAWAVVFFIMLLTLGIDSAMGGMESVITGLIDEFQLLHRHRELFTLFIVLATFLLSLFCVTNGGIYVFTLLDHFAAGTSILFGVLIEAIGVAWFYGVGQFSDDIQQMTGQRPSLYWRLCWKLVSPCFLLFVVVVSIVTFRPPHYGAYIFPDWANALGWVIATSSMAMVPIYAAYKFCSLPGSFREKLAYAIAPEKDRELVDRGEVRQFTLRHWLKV
Data set [12] relates to Plasma. Nature of the data set: Fraction unbound in human plasma. The class given is ADME, cell-free. The method, boiled down: (§4)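 Plasma protein binding was measured by rapid equilibrium dialysis, giving the unbound fraction.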
Data set [13] has as its system Plasma. Nature of the data set: Fraction unbound in rat plasma. The class given is ADME, cell-free. In outline:
as §4

In data set [14] the target is 5-hydroxytryptamine receptor 2B (Homo sapiens) (UniProt P41595). In words: Inhibition of human 5HT2B receptor at 10 uM. The method, boiled down: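 Commercial lead-profiling binding panel of up to 68 GPCRs, ion channels and transporters; percent inhibition measured at a single concentration of 10 µM.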
5-hydroxytryptamine receptor 2B (Homo sapiens), sequence (P41595 whole entry): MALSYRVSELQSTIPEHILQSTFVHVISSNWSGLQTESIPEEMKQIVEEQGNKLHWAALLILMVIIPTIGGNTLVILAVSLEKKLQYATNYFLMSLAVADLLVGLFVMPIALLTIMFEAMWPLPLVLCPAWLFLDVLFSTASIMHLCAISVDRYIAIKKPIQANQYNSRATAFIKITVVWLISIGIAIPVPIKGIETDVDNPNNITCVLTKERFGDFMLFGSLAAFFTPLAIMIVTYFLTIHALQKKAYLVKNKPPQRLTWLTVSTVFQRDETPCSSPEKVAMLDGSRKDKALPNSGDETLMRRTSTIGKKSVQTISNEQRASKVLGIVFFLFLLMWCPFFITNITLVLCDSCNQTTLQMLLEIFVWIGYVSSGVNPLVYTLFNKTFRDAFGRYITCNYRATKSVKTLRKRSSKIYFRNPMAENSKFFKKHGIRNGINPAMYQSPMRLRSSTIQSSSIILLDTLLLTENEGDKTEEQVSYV
Data set [15] concerns the target T3, Potassium voltage-gated channel subfamily KQT member 1 (Homo sapiens, UniProt P51787).
T3 sequence (P51787 whole entry): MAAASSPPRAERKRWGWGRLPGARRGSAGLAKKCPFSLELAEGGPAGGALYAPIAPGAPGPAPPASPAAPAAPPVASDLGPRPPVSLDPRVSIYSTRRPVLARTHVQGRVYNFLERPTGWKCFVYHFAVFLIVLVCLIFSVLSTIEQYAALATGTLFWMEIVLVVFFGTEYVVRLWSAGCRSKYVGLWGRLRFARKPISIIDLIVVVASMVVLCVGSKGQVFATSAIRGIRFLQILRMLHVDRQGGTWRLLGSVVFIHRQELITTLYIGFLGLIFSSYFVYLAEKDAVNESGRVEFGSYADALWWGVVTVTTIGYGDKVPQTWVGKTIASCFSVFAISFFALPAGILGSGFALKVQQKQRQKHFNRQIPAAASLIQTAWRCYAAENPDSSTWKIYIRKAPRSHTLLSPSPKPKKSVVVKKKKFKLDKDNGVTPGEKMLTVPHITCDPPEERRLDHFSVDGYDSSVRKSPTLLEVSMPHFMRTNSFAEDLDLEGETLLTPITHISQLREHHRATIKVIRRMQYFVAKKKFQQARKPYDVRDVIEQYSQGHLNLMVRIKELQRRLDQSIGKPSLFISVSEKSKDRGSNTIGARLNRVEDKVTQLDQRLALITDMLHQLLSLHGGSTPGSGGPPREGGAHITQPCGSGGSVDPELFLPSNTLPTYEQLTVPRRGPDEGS
Nature of the data set: Activation of Kv7.1 channel expressed in CHO cells assessed as depolarization-induced […] after 3 mins by patch clamp assay. The class given is cell-based. In outline: (§5)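 CHO cells stably expressing KCNQ1 were run by perforated (amphotericin B, 50 µg/ml) population patch clamp in pH 7.4 HEPES extracellular solution. Cells were held at −80 mV and stepped to +40 mV for 2000 ms. Current at the end of the step was taken before and after 3 min of compound, as percent change. Wells needed >30 MΩ seal and 0.6–0.8 nA minimum current. EC50s came from 8-point, threefold dilutions in duplicate.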
Background: The patch-clamp technique gives a direct electrical read-out from membranes.

Data set [16] has as its target T3, Potassium voltage-gated channel subfamily KQT member 1. In words: Activation of Kv7.1 channel expressed in CHO cells assessed as depolarization-induced […] after 3 mins by patch clamp assay relative to control. It is filed as cell-based. The note with it: 0.05 h, read-out: %max. The method, boiled down: as §5

Cannabinoid receptor 1 (Homo sapiens), sequence (P21554 whole entry): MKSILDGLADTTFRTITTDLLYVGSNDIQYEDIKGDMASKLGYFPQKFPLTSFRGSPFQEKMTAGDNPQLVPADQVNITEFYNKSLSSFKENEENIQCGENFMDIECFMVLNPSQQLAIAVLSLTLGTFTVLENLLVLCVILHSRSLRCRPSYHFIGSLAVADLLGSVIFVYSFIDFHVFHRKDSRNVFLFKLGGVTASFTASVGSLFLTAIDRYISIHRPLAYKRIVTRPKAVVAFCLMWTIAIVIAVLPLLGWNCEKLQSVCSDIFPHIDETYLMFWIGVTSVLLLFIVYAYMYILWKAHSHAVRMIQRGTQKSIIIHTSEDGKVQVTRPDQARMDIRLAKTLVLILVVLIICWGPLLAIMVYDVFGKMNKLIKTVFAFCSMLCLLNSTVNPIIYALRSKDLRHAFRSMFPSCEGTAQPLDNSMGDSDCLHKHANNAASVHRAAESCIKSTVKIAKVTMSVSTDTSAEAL

For the compound `COc1ccc(-c2csc(NC(=O)[C@H]3CCCCN3S(=O)(=O)c3ccc(C)cc3)n2)cc1`, the inhibition (in general, the change of the read-out against control, counted positive when it falls) in data set [1] turned out to be 73%; in data set [5], 97%; in data set [11] it was 54%; in [14], 66%. The Drug metabolism result in the data set on Liver microsomes [2], in the data set on Liver microsomes [4], with Liver microsomes [7] and in the data set with Liver microsomes [9] was “Active” in each case. The CLint scaled amounted to 18 mL/min/kg in [3] and 64.7 mL/min/kg in data set [6]. Moreover, the EC50 in data set [8] and in [10] was > 30000 nM in each case. The Fu in the data set on Plasma [12] stood at 0.6%; in the data set on Plasma [13], 0.7%.
Consider `O=C(Nc1nc(-c2ccc(OC(F)(F)F)cc2)cs1)[C@H]1CCCCN1S(=O)(=O)c1ccc(OC(F)(F)F)cc1`, for which the CLint scaled in data set [3] is 7.9 mL/min/kg; in data set [6] it was 20.6 mL/min/kg. For the same compound, in [15] (human, cho, 0.05 h), the Activity result was “Not Active”.
In the case of `COc1ccc(-c2csc(NC(=O)[C@@H]3CCCCN3S(=O)(=O)c3ccccc3)n2)cc1`, the EC50 (as a rule, the concentration that produces a half-maximal response) in data set [15] was > 30000 nM.
Take `COc1ccc(-c2csc(NC(=O)[C@H]3CCCCN3S(=O)(=O)c3ccc4c(c3)OCO4)n2)cc1`: the Emax in data set [16] was 178%. The EC50 in [15] came to 780 nM.
In the same order, the values of `COc1ccc(-c2csc(NC(=O)[C@H]3CCCCN3S(=O)(=O)c3ccccc3)n2)cc1` are 359% and 1470 nM.
For `COc1ccc(-c2csc(NC(=O)C3CCCCN3S(=O)(=O)c3ccccc3)n2)cc1` (racemic), the Emax in [16] is 285%. For the same compound, in data set [15], the EC50 came to 1690 nM.
